Data published in ChEMBL document CHEMBL3785023, “Development and Pharmacological Characterization of Selective Blockers of 2-Arachidonoyl Glycerol Degradation with Efficacy in Rodent Models of Multiple Sclerosis and Pain” (J Med Chem, 2016).
Calls of active or inactive are those of the source.

How the values were obtained:
Heart [1] = test: Cardiotoxicity in Langendorff-perfused Sprague-Dawley rat heart assessed as time duration of cardiac cycle length at 0.01 uM by ECG analysis (reference value: 238.38 +/- 9.23 milliseconds); format: toxicity, tissue-based
Heart [2] = test: Cardiotoxicity in Langendorff-perfused Sprague-Dawley rat heart assessed as time duration of cardiac cycle length at 1 uM by ECG analysis (reference value: 238.38 +/- 9.23 milliseconds); format: toxicity, tissue-based
Heart [3] = test: Cardiotoxicity in Langendorff-perfused Sprague-Dawley rat heart assessed as atrioventricular conduction time at 1 uM by ECG analysis (reference value: 45.62 +/- 4.49 milliseconds); format: toxicity, tissue-based
Heart [4] = test: Cardiotoxicity in Langendorff-perfused Sprague-Dawley rat heart assessed as intraventricular conduction time at 0.01 uM by ECG analysis (reference value: 14.26 +/- 0.71 milliseconds); format: toxicity, tissue-based, Cardiac ventricle
Heart [5] = test: Cardiotoxicity in Langendorff-perfused Sprague-Dawley rat heart assessed as time duration of action potential at 0.1 uM by ECG analysis (reference value: 75.65 +/- 0.87 milliseconds); format: toxicity, tissue-based
Heart [6] = test: Cardiotoxicity in Langendorff-perfused Sprague-Dawley rat heart assessed as corrected time duration of action potential at 0.01 uM by ECG analysis (reference value: 155.26 +/- 2.96 milliseconds); format: toxicity, tissue-based
Mus musculus [7] = test: Toxicity in C57BL/6J mouse assessed as changes in locomotor activity at 3 mg/kg, ip; format: organism-based; settings: in vivo
Mus musculus [8] = test: Toxicity in CD-1 mouse assessed as 2-AG level in pawskin at 0.3 mg/kg, ip by LC-MS analysis (reference value: 6.1 +/- 0.3 pmol/g); format: organism-based; settings: in vivo
How it was run: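 Male CD-1 mice received 0.3 mg/kg i.p. in 0.5% DMSO/saline, with formalin (1.25%, 30 µL) injected into the dorsal hind paw. Paw skin or spinal cord was taken at 5 min post-dose. Tissue was homogenized in CHCl3/MeOH/50 mM Tris-HCl (2:1:1) containing d5-2-AG, extracted with chloroform and analysed by LC-MS. n = 4; ANOVA with Bonferroni test.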

Mus musculus [9] = test: Toxicity in CD-1 mouse assessed as changes in normal pain threshold at 3 to 10 mg/kg, po measured up to 60 mins by hot plate test; format: organism-based; settings: in vivo, 1 h
Monoglyceride lipase [10] = biological target: T1, Monoglyceride lipase (Homo sapiens, UniProt Q99685); test: Inhibition of recombinant C-terminal His6-tagged human MAGL expressed in Escherichia coli using 2-arachidonoyl-[3H]-glycerol as substrate incubated for 20 mins by scintillation counting method
T1 sequence (Q99685 whole entry): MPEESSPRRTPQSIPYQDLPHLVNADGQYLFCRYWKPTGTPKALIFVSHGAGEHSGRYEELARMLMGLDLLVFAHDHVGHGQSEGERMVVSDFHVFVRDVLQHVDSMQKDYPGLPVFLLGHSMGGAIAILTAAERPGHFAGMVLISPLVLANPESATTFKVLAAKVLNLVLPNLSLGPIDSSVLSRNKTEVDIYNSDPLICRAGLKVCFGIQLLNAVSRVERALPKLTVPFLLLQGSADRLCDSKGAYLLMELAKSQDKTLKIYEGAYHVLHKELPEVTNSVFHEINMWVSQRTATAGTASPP

Monoglyceride lipase [11] = biological target: T2, Monoglyceride lipase (Rattus norvegicus, UniProt Q8R431); test: Inhibition of MAGL in rat brain membranes preincubated for 20 mins followed by fluorophosphonate-rhodamine addition measured after 30 mins by competitive affinity based proteomic profiling assay; format: cell membranes, Membrane
T2 sequence (Q8R431 whole entry): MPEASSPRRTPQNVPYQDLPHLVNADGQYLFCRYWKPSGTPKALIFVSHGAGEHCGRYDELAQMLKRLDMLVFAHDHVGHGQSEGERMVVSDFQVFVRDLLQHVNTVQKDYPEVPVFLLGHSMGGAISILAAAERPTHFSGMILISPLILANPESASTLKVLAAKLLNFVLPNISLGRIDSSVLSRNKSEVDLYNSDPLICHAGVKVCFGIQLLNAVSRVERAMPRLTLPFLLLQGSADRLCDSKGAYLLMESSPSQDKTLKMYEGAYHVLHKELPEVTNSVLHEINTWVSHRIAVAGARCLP
How it was run: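 Rat brain membranes (1 mg/mL) preincubated with 1–1000 nM inhibitor or DMSO for 20 min at 37 °C. FP-rhodamine then added and incubated a further 30 min at 37 °C. Samples run on SDS-PAGE and serine hydrolase bands quantified by in-gel fluorescence.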

Salmonella typhimurium [12] = test: Mutagenicity in Salmonella typhimurium TA98 assessed as increase in number of colonies up to >200 uM by Ames test in presence of S9 fraction; format: toxicity, organism-based; settings: salmonella enterica subsp. enterica serovar typhimurium
Salmonella typhimurium [13] = test: Mutagenicity in Salmonella typhimurium TA98 assessed as increase in number of colonies at 1 uM by Ames test; format: toxicity, organism-based; settings: salmonella enterica subsp. enterica serovar typhimurium
Salmonella typhimurium [14] = test: Mutagenicity in Salmonella typhimurium TA100 assessed as increase in number of colonies up to >200 uM by Ames test in presence of S9 fraction; format: toxicity, organism-based; settings: salmonella enterica subsp. enterica serovar typhimurium
Mus musculus [15] = test: (§1) Reduction of disease index score in myelin oligodendrocyte glycoprotein (35 to 55)-induced C57BL/6J mouse experimental autoimmune encephalomyelitis model of multiple sclerosis at 3 mg/kg, ip dosed on day 6 postimmunization up to 21 day postimmunization measured from day 8 postimmunization; format: functional, organism-based
How it was run: (§2)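 Female C57BL/6J mice immunized with MOG35-55 were randomly assigned to groups. They received 3 mg/kg i.p. daily from 6 days post-immunization up to 21±1 d.p.i. AM251 or AM630, 1 mg/kg i.p., was given 10 min before each dose for 14 days. Clinical score was recorded daily and as cumulative score, reported as mean ± SEM. Group sizes were 4–9 mice.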

Mus musculus [16] = test: as §1, with “mg/kg, ip administered post CB1 antagonist/inverse agonist AM251 addition dosed on” for “mg/kg, ip dosed on”, “from day 12 postimmunization” for “from day 8 postimmunization”; format: functional, organism-based; how it was run: as §2
Mus musculus [17] = test: Reduction of IBA1 positive cells in white matter anterior fasciculus of experimental autoimmune encephalomyelitis C57BL/6J mouse spinal cord at 3 mg/kg, ip administered post CB1 antagonist/inverse agonist AM251 addition by immunofluorescence assay; format: functional, organism-based
How it was run: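 MOG35-55-immunized female C57BL/6J mice were given 3 mg/kg i.p. daily. AM251 or AM630, each at 1 mg/kg, was given 10 min before each dose. Iba1 immunofluorescence with DAPI was done on spinal cord white matter (anterior fasciculus). Positive cells were counted per optic field. One-way ANOVA with Bonferroni test.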

Mus musculus [18] = test: Antinociceptive activity in CD-1 mouse assessed as inhibition of formalin-induced pain response at 0.1 to 0.3 mg/kg, ip dosed 10 mins before formalin injection measured during late phase; format: functional, organism-based
How it was run: (§3)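 Male CD-1 mice, n = 6 per group, injected with formalin (1.25% in saline, 30 μL) into the dorsal hind paw. Inhibitor (0.1 or 0.3 mg/kg i.p. in 0.5% DMSO/saline) given 10 min before formalin. Where used, AM251 or AM630 (1 mg/kg i.p.) given 10 min before the inhibitor. Time spent lifting, licking, shaking or flinching the injected paw recorded every 5 min over 60 min.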

Mus musculus [19] = test: Antinociceptive activity in CD-1 mouse assessed as inhibition of formalin-induced late phase pain response at 0.1 to 0.3 mg/kg, ip dosed 10 mins before formalin injection measured every 5 mins for 60 mins in presence of CB1 antagonist/inverse agonist AM251; format: functional, organism-based; how it was run: as §3

**Q.** How did the Time (Heart [1]) turn out when O=C1[C@H](c2ccc(F)cc2)[C@@H](c2ccc3c(c2)OCO3)N1C1CCN(C(=O)n2cncn2)CC1 (racemic) [listing 1 of 2 here] was run?
**A.** Its Time is 236.8 ms.

**Q.** And the Time (Heart [2])?
**A.** Its Time is 235.48 ms.

**Q.** And the Time (Heart [3])?
**A.** The Time was 46.67 ms.

**Q.** And the Time (Heart [4])?
**A.** The Time was 13.5 ms.

**Q.** What about the Time (Heart [5]) of the same molecule?
**A.** Its Time is 75.36 ms.

**Q.** What about the Time (Heart [6]) of the same molecule?
**A.** The Time was 156.3 ms.

**Q.** And the Activity (Mus musculus [7])?
**A.** The Activity was “Non-toxic”.

**Q.** What about the Activity (Mus musculus [8]) of the same molecule?
**A.** Its Activity is 11 pmol/g.

**Q.** And the Activity (Mus musculus [9])?
**A.** Its Activity is “Non-toxic”.

**Q.** What about the IC50 (Monoglyceride lipase [10]) of the same molecule?
**A.** Its IC50 is 7.4 nM.

**Q.** And the IC50 (Monoglyceride lipase [11])?
**A.** The IC50 was 10 nM.

**Q.** And the Activity (Salmonella typhimurium [12])?
**A.** Its Activity is “Non-toxic”.

**Q.** And the Activity (Salmonella typhimurium [13])?
**A.** The Activity was “Non-toxic”.

**Q.** What about the Activity (Salmonella typhimurium [14]) of the same molecule?
**A.** Its Activity is “Non-toxic”.

**Q.** Which results are given for O=C1[C@H](c2ccc(F)cc2)[C@@H](c2ccc3c(c2)OCO3)N1C1CCN(C(=O)n2cncn2)CC1 (racemic) [listing 2 of 2 here]?
**A.** Activity (Mus musculus [15]): Active; Activity (Mus musculus [16]): inactive; Activity (Mus musculus [17]): inactive; inhibition (Mus musculus [18]): Active; inhibition (Mus musculus [19]): inactive
